# Published values of several laboratories.
# Lines come from different studies, so protocols differ.
# Target: Casein kinase II subunit alpha (CSNK2A1, Homo sapiens, UniProt P68400)
SMILES,effect on,technique,tested at,remaining binding
F[C@@H]1CCN(c2nccc(-c3cnn4ncccc34)n2)C1,binding,,1 µM,58%
O=C(NCCCN1CCOCC1)c1ccc(Nc2ncc(Cl)c(-c3ccc(Cl)s3)n2)cc1,binding,competition with immobilised ligand,1 µM,4%
COc1cnc(Nc2cccc(S(N)(=O)=O)c2)nc1N1CCN(c2ccccc2)CC1,binding,competition with immobilised ligand,1 µM,71%
CN(C)c1ncc(F)c(-c2cnn3ncccc23)n1,binding,,1 µM,100%
Nc1ncc2c(n1)-c1c([nH]c3ccc(C#CC4CC4)cc13)CCCC2,binding,competition with immobilised ligand,1 µM,79%
O=C(Nc1c[nH]nc1C(=O)NC1CCNCC1)c1cc(F)cc(F)c1,binding,competition with immobilised ligand,1 µM,100%
Cc1cnc(Nc2ccc(C(=O)N3CCC(N4CCCC4)CC3)cc2)nc1-c1cc2ccccc2s1,binding,competition with immobilised ligand,1 µM,0.5%
Cc1cnn2ncc(-c3ccnc(N(C)C)n3)c2c1,binding,,1 µM,86%
CN(C(=O)c1ccccc1)c1cc(N(C)c2ccc3c(c2)CCc2ccc(C(=O)NCCN4CCOCC4)cc2C3=O)ccc1F,cell-free assay,competition with immobilised ligand,1 µM,100%
C[C@@H](c1ccc(-n2cnc3c(N)ncnc32)cc1)N1CCc2nn(C)c(Cc3ccccc3)c2C1=O,binding,competition with immobilised ligand,0.1 µM,73%
O=C1NC(c2ccccn2)Sc2ccccc21 (stereo not drawn),cell-free assay,competition with immobilised ligand,1 µM,61%
c1cnn2ncc(-c3ccnc(N4CCC45COC5)n3)c2c1,binding,,1 µM,40%
COc1cc(-c2cn(C3CCc4c(F)cccc4N(CC(F)(F)F)C3=O)nn2)ccc1-n1cnc(C)c1 (stereo not drawn),cell-free assay,competition with immobilised ligand,1 µM,100%
CN(C)c1nccc(-c2cnc3ncccn23)n1,binding,,1 µM,47%
O=C(c1ccc(Nc2ncc(Cl)c(-c3ccc(Cl)s3)n2)cc1)N1CCC(N2CCCC2)CC1,binding,competition with immobilised ligand,1 µM,0.9%
Cc1cc(-n2nc(Cc3cc(F)cc(C(F)(F)F)c3)nc2C)ccc1C(N)=O,cell-free assay,competition with immobilised ligand,1 µM,100%
COc1ncc2cc3ccccc3nc2c1C#N,cell-free assay,competition with immobilised ligand,5 µM,92%
Cn1nc(C(F)(F)F)cc1-c1cnc(N2CCc3cc(S(=O)(=O)Nc4c(F)cc(Cl)cc4F)cc(N4CCCC4=O)c32)nc1,cell-free assay,competition with immobilised ligand,1 µM,65%
CNC(=O)[C@@H]1CC[C@@H](n2c(-c3ccc4cnccc4c3)nc3ccc(C(=O)NCc4cccc(C(N)=O)c4)cc32)C1,binding,competition with immobilised ligand,1 µM,94%
N[C@@H]1CCN(c2nccc(-c3cnn4ncccc34)n2)C1,binding,,1 µM,52%
N#CC1(c2ccccn2)CCN(Cc2cc(C(=O)N3CCCC3)c(=O)n3ccccc23)CC1,cell-free assay,competition with immobilised ligand,1 µM,100%
